Assay results pooled from the literature.
Compare with care: the assays were run in different laboratories.
Cell line: A549
Effect on: cell growth or viability

Structure (SMILES) | test | conditions | IC50 [µM]
N.N.[Cl][Pt][Cl] | – | – | 1.2
N.N.[Cl][Pt][Cl] | MTT | 48 h | 46.4
N.N.[Cl][Pt][Cl] | MTT | 72 h | 50.8
CC[C@H](C)[C@H](NC(=O)[C@H](CC(C)C)NC(=O)[C@H](CCCCN)NC(=O)[C@H](CCCCN)NC(=O)[C@H](CC(C)C)NC(=O)[C@H](CCCNC(=N)N)NC(=O)[C@H](CCCCN)NC(=O)[C@@H](N)CC(C)C)C(=O)N[C@@H](CCCCN)C(=O)N[C@@H](CCCCN)C(=O)N[C@@H](CC(C)C)C(=O)N[C@@H](CCCNC(=N)N)C(=O)N[C@@H](CCCCN)C(N)=O | MTT | 24 h | 100
N.N.O=C([O-])C1(C(=O)[O-])CCC1.[Pt+2] | MTT | 48 h | 197
CC(C)[C@@H]1NC(=O)[C@@H](CCCNC(=N)N)NC(=O)[C@H]([C@@H](C)O)NC(=O)[C@@H](CCCNC(=N)N)NC(=O)[C@H](Cc2ccccc2)NC(=O)[C@@H](Cc2ccccc2)NC1=O | ATP luminescence | – | 61.7
CC[C@@]1(O)C(=O)OCc2c1cc1n(c2=O)Cc2cc3ccccc3nc2-1 | SRB | 48 h | 0.06
CC(C)C[C@H](NC(=O)[C@@H]1CCCN1C(=O)[C@H](Cc1ccc(O)cc1)NC(=O)[C@H](CCCCN)NC(=O)[C@H](CCCCN)NC(=O)[C@H](CS)NC(=O)[C@H](CC(C)C)NC(=O)[C@H](CCCCN)NC(=O)[C@H](CCCCN)NC(=O)[C@H](Cc1ccccc1)NC(=O)[C@H](CC(C)C)NC(=O)[C@H](CCCCN)NC(=O)[C@@H](N)CCCNC(=N)N)C(N)=O | MTT | 24 h | 258
O=C1c2ccccc2-c2c3c(cc4ccnc1c24)OCO3 | MTT | 75 h | 19.8
COC(=O)c1cc(C(C)=NNc2nc(-c3ccc(S(=O)(=O)F)cc3)cs2)ccc1O | MTT | 96 h | 65
C[C@H](NC(=O)[C@H](Cc1c[nH]cn1)NC(=O)[C@H](Cc1c[nH]c2ccccc12)NC(=O)[C@H](CCCCN)NC(=O)[C@H](Cc1c[nH]c2ccccc12)NC(=O)[C@H](Cc1c[nH]c2ccccc12)NC(=O)[C@H](CCCNC(=N)N)NC(=O)[C@H](Cc1c[nH]c2ccccc12)NC(=O)[C@H](Cc1c[nH]cn1)NC(=O)[C@@H](N)CCCNC(=N)N)C(=O)N[C@@H](CCCNC(=N)N)C(=O)N[C@@H](Cc1c[nH]c2ccccc12)C(=O)N[C@@H](Cc1c[nH]c2ccccc12)C(N)=O | MTT | 24 h | 49
CC(C)C[C@H](NC(=O)[C@H](CO)NC(=O)[C@H](CO)NC(=O)CNC(=O)[C@@H]1CCCN1C(=O)[C@H](Cc1ccc(O)cc1)NC(=O)[C@H](CC(C)C)NC(=O)[C@H](CO)NC(=O)[C@H](CS)NC(=O)[C@H](CC(C)C)NC(=O)[C@@H](N)CC(C)C)C(=O)O | MTT | 72 h | > 100
CC(C)[C@@H]1NC(=O)[C@@H](CCCNC(=N)N)NC(=O)[C@H]([C@@H](C)O)NC(=O)[C@@H](CCN)NC(=O)[C@H](Cc2ccccc2)NC(=O)[C@@H](Cc2ccccc2)NC1=O | ATP luminescence | – | > 100
CC(C)C[C@H](NC(=O)[C@H](CC(C)C)NC(=O)[C@H](CCCCN)NC(=O)[C@H](CCCCN)NC(=O)[C@H](Cc1ccccc1)NC(=O)[C@H](CC(C)C)NC(=O)[C@H](CCCCN)NC(=O)[C@H](CCCCN)NC(=O)[C@H](CC(C)C)NC(=O)[C@H](CC(C)C)NC(=O)[C@H](CCCCN)NC(=O)[C@@H](N)CCCNC(=N)N)C(=O)N[C@@H](CCCCN)C(N)=O | MTT | 24 h | 20
CC1=CC(=O)c2c(O)cccc2C1=O | MTT | – | 13.6
CC(C)[C@H](NC(=O)[C@H](Cc1c[nH]cn1)NC(=O)[C@H](Cc1c[nH]c2ccccc12)NC(=O)[C@H](Cc1c[nH]cn1)NC(=O)[C@H](C)NC(=O)[C@H](CCCCN)NC(=O)[C@H](Cc1c[nH]c2ccccc12)NC(=O)[C@H](Cc1c[nH]c2ccccc12)NC(=O)[C@H](CCCNC(=N)N)NC(=O)[C@H](Cc1c[nH]c2ccccc12)NC(=O)[C@H](CCCNC(=N)N)NC(=O)[C@@H](N)CCCNC(=N)N)C(=O)N[C@@H](Cc1c[nH]c2ccccc12)C(N)=O | MTT | 24 h | 240
c1ccc([Se][Au]=[c]2n(C3CCCCC3)ccn2C2CCCCC2)cc1 | crystal violet | – | 0.9
CC(C)C[C@H](NC(=O)[C@H](CCCCN)NC(=O)CN)C(=O)N[C@@H](C)C(=O)N[C@@H](CCCCN)C(=O)N[C@@H](CCCCN)C(=O)N[C@@H](CC(C)C)C(=O)N[C@@H](Cc1ccccc1)C(=O)N[C@@H](CCCCN)C(=O)N[C@@H](CCCCN)C(=O)N[C@@H](CC(C)C)C(=O)N[C@@H](CCCCN)C(=O)N[C@@H](Cc1ccc(O)cc1)C(N)=O | MTT | 24 h | 356
[C-]#[O+].[C-]#[O+].[C-]#[O+].[C-]#[O+].[C-]#[O+].[C-]#[O+].[C-]#[O+].[C-]#[O+].[C-]#[O+].[C-]#[O+].[Mn].[Mn] | MTT | 48 h | 20.9
